In ChEMBL document CHEMBL5653631, “A Potent and Selective ULK1 Inhibitor Suppresses Autophagy and Sensitizes Cancer Cells to Nutrient Stress” (iScience, 2018):
Blank lines part the entries; values can stand above or below the compound they belong to.

Tests used:
[1] = biological target: Ephrin type-A receptor 4 (Homo sapiens) (UniProt P54764); assay: Inhibition of human recombinant EphA4 at 500 nM in presence of ATP by radiometric assay relative to control
[2] = biological target: T1, Rhodopsin kinase GRK1 (Homo sapiens) (UniProt Q15835); assay: Inhibition of human recombinant RHOK at 500 nM related to control ULK1
T1 sequence (whole entry): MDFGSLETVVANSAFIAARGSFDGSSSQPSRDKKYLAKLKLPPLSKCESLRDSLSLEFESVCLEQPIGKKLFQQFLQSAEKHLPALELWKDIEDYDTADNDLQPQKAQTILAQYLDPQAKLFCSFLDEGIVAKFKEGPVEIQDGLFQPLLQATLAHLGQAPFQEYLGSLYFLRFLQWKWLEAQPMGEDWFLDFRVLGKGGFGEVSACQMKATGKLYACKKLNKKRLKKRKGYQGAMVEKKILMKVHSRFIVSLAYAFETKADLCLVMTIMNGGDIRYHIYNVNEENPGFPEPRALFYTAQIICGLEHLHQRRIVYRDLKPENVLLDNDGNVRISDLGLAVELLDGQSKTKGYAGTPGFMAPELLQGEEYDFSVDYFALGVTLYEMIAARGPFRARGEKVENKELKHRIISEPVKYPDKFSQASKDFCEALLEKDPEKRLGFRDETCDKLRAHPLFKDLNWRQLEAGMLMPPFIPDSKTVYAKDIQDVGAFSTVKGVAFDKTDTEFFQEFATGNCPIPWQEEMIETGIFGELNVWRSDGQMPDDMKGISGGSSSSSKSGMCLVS

[3] = biological target: LIM domain kinase 1 (Homo sapiens) (UniProt P53667); assay: Inhibition of human recombinant LIMK1 at 500 nM related to control ULK1
[4] = biological target: T2, Serine/threonine-protein kinase Nek11 (Homo sapiens) (UniProt Q8NG66); assay: Inhibition of human recombinant NEK11 at 500 nM related to control ULK1
T2 sequence (whole entry): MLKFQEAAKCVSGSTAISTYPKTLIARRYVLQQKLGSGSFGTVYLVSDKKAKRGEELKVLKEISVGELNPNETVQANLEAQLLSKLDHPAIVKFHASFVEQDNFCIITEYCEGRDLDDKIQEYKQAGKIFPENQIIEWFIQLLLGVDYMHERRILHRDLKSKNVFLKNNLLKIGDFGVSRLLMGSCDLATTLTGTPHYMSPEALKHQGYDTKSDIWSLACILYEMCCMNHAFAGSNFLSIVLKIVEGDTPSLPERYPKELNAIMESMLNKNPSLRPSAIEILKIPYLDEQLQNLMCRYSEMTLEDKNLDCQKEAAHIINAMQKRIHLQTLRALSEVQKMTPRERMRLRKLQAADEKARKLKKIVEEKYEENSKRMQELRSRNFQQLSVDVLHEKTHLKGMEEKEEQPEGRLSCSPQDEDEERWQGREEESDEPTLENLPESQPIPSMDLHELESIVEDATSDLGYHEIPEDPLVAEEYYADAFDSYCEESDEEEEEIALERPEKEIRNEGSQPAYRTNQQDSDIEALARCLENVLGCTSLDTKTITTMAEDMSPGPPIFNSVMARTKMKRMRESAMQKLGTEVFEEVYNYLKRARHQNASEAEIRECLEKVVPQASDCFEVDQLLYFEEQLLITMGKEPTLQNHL

[5] = biological target: Serine/threonine-protein kinase Nek6 (Homo sapiens) (UniProt Q9HC98); assay: Inhibition of human recombinant NEK6 at 40 nM related to control ULK1
Serine/threonine-protein kinase Nek6 (Homo sapiens), sequence (Q9HC98 whole entry): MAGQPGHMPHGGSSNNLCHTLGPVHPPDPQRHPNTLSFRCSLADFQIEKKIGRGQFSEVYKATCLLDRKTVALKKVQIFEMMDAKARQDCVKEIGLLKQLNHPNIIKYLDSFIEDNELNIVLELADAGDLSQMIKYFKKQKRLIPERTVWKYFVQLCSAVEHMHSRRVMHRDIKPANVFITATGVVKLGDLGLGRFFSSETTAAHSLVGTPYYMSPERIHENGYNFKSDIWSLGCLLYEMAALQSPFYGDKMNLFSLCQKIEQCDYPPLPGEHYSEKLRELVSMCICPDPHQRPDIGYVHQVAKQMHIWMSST

[6] = biological target: Serine/threonine-protein kinase PAK 4 (Homo sapiens) (UniProt O96013); assay: Inhibition of human recombinant PAK4 at 40 nM related to control ULK1
Serine/threonine-protein kinase PAK 4 (Homo sapiens), sequence (O96013 whole entry, looked up): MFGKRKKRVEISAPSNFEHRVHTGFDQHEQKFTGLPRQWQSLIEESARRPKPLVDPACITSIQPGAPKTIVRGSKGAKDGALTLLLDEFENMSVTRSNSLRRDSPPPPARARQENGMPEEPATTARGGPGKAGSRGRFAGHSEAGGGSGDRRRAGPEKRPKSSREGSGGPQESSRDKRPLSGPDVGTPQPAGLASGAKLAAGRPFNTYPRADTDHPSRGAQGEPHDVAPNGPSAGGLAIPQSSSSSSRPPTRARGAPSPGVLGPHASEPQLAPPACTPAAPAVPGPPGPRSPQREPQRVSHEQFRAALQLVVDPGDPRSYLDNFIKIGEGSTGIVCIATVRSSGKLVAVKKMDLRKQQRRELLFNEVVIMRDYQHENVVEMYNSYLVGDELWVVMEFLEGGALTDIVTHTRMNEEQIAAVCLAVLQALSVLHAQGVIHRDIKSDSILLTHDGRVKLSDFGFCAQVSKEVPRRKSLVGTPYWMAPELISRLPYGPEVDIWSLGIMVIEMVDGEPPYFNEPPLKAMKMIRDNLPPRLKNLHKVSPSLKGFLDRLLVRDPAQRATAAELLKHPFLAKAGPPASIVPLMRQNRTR

[7] = biological target: Tyrosine-protein kinase Blk (Homo sapiens) (UniProt P51451); assay: Inhibition of human recombinant BLK at 40 nM related to control ULK1
Tyrosine-protein kinase Blk (Homo sapiens), sequence (P51451 2-505 limits assumed): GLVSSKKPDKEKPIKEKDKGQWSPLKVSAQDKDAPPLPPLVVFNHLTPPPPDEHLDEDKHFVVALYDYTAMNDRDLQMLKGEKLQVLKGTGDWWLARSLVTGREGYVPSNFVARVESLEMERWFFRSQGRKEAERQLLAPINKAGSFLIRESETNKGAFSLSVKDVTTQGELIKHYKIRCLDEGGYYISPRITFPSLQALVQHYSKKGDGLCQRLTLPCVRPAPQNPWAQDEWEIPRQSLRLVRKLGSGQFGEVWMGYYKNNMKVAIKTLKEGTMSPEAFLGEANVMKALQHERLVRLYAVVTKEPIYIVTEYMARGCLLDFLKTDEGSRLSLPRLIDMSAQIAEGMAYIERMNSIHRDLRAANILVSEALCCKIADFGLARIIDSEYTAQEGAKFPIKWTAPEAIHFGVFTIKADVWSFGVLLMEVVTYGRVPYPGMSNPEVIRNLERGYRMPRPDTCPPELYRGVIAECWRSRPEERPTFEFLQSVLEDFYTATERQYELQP
Method in brief: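 Radiometric activity assays in a panel of 327 human recombinant kinases, each run in duplicate at one inhibitor concentration. Activity remaining is expressed as percent of vehicle control, and percent inhibition is calculated as 100% minus percent activity remaining.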

[8] = biological target: Serine/threonine-protein kinase tousled-like 2 (Homo sapiens) (UniProt Q86UE8); assay: Inhibition of human recombinant TLK2 at 40 nM in presence of ATP by radiometric assay relative to control
Serine/threonine-protein kinase tousled-like 2 (Homo sapiens), sequence (Q86UE8 whole entry, looked up): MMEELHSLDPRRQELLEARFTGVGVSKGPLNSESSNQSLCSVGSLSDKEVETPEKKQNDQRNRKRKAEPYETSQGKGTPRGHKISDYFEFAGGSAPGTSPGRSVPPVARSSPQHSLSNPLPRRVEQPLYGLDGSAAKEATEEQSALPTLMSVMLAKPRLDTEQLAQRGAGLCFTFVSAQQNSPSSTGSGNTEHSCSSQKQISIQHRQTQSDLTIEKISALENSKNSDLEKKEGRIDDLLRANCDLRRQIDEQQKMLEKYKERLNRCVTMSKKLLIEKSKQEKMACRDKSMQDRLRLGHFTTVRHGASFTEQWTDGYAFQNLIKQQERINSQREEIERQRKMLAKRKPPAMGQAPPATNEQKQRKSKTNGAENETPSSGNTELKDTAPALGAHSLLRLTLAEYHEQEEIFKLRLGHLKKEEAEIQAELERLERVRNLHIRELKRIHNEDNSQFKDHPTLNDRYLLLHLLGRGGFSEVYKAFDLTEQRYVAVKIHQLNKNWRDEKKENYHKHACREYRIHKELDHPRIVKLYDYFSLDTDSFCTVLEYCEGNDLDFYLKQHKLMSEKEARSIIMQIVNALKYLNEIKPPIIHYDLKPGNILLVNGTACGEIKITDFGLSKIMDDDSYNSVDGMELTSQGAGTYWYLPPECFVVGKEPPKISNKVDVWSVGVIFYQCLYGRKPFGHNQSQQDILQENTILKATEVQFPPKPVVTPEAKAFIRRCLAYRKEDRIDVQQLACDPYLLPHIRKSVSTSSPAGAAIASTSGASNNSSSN

[9] = biological target: Protein kinase C iota type (Homo sapiens) (UniProt P41743); assay: Inhibition of human recombinant PKCi at 40 nM in presence of ATP by radiometric assay relative to control
Protein kinase C iota type (Homo sapiens), sequence (P41743 whole entry, looked up): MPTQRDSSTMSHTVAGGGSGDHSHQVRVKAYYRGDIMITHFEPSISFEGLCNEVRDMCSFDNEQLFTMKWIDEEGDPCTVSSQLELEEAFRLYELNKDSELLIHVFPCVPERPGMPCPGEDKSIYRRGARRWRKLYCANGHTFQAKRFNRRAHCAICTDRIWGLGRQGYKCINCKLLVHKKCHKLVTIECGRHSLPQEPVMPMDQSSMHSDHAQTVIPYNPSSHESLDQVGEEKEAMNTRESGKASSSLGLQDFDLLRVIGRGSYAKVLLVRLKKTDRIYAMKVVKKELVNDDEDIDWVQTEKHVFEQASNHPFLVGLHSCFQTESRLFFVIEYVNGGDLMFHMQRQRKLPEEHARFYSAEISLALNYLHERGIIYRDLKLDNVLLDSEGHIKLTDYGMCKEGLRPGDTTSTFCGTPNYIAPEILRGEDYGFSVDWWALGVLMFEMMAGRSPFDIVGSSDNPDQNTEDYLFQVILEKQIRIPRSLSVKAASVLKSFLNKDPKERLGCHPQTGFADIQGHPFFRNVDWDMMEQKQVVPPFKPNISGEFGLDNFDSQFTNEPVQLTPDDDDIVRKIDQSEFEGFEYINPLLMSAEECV

[10] = biological target: Platelet-derived growth factor receptor beta (Homo sapiens) (UniProt P09619); assay: Inhibition of human recombinant PDGFRb at 15 nM in presence of ATP by radiometric assay relative to control
Platelet-derived growth factor receptor beta (Homo sapiens), sequence (P09619 whole entry): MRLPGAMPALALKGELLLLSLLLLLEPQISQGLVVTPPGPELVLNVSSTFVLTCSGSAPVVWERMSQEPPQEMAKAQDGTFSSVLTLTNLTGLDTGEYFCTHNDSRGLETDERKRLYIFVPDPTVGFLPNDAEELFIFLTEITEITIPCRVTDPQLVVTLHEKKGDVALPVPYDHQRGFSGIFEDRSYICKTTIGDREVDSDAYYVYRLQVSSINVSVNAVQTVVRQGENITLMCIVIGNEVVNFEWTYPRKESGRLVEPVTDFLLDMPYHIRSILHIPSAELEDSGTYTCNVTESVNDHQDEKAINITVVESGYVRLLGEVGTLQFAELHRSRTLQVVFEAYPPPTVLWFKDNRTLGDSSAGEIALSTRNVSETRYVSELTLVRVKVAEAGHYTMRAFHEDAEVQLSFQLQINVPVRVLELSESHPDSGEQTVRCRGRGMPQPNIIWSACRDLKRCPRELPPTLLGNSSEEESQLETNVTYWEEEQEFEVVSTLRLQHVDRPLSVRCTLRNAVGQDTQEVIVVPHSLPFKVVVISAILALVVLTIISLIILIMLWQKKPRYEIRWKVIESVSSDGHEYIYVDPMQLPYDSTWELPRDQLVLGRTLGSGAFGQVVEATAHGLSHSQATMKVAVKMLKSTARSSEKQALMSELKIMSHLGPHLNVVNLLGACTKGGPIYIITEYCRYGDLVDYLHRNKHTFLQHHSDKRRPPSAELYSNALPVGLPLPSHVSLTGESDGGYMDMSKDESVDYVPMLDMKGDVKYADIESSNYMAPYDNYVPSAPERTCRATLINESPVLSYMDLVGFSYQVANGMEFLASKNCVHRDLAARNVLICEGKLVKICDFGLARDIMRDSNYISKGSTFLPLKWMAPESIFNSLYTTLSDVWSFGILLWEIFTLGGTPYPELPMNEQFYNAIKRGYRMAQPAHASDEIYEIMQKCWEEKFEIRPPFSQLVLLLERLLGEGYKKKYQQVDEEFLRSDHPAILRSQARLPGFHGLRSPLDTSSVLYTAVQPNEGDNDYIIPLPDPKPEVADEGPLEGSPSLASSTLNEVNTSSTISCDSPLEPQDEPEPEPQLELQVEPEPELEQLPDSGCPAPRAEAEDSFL

[11] = biological target: Tau-tubulin kinase 1 (Homo sapiens) (UniProt Q5TCY1); assay: Inhibition of human recombinant TTBK1 at 15 nM related to control ULK1
[12] = biological target: T3, Serine/threonine-protein kinase 17B (Homo sapiens) (UniProt O94768); assay: Inhibition of human recombinant DRAK2 at 15 nM in presence of ATP by radiometric assay relative to control
T3 sequence (whole entry): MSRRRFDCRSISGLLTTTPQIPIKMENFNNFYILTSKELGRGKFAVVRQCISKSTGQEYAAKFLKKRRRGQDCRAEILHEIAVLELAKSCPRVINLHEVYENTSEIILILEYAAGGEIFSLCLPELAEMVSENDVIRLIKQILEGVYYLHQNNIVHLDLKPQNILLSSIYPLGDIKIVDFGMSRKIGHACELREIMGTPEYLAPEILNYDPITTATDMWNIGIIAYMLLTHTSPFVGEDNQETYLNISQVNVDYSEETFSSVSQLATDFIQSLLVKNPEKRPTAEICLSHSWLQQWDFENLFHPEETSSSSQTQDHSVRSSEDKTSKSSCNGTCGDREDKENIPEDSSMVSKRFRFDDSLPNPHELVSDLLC

Ephrin type-A receptor 4 (Homo sapiens), sequence (P54764 whole entry): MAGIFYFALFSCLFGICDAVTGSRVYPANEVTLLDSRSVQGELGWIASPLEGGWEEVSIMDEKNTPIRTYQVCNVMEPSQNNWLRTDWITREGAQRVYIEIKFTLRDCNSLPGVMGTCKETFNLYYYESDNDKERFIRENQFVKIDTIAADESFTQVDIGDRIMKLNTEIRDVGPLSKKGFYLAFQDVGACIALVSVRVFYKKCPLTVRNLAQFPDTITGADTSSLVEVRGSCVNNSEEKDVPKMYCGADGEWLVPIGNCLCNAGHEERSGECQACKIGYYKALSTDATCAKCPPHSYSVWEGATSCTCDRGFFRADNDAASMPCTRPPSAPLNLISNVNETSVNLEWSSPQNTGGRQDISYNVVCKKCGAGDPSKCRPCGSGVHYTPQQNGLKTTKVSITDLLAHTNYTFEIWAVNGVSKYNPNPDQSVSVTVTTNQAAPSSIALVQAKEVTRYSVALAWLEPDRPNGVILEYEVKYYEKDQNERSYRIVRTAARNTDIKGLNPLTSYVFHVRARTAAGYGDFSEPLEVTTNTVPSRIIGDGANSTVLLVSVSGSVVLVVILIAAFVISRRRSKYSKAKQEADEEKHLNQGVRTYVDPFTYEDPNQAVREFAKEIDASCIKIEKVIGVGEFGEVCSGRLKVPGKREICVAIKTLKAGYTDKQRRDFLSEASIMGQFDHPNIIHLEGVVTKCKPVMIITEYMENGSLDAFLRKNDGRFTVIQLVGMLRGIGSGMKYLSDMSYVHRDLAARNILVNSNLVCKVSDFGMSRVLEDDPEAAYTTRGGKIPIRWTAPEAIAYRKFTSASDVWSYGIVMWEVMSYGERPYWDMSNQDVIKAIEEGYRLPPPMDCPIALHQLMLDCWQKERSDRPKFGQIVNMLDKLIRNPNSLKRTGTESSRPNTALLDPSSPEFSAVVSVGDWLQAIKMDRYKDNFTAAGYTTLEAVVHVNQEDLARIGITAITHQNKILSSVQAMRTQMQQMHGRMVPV

inhibition [1]: 15%
fold change (FC) [2]: 0
fold change (FC) [3]: 0.03
fold change (FC) [4]: 0.11
SMILES: CNC(=O)c1ccccc1Oc1nc(Nc2cc(OC)c(OC)c(OC)c2)ncc1Br

fold change (FC) [5]: 0
fold change (FC) [6]: 0.11
fold change (FC) [7]: 0.23
inhibition [8]: 0%
inhibition [9]: 0%
SMILES: O=C(N[C@@H](C1CC1)C(F)(F)F)c1cc(-c2cnn3cc(-c4ccc(F)cc4)cnc23)cs1

inhibition [10]: 0%
fold change (FC) [11]: 0
inhibition [12]: 69%
SMILES: CC(C)[C@H](NC(=O)c1cc(-c2cnn3cc(-c4ccc(OCCN5CCCCC5)cc4)cnc23)cs1)C(F)(F)F
